Reference: ChEMBL document CHEMBL1938239, “Novel analgesic/anti-inflammatory agents: diarylpyrrole acetic esters endowed with nitric oxide releasing properties” (J Med Chem, 2011)
Activity calls are given as the source filed them. The calls are words filed in the database; no cut-off is given here.

What was measured:
[1] = molecular target: T1, Prostaglandin G/H synthase 2 (Mus musculus, UniProt Q05769); assay: Inhibition of COX-2-mediated PGE2 production in LPS-stimulated mouse J774 cells after 24 hrs by radioimmunoassay; assay type: cell-based
T1 sequence (Q05769 whole entry): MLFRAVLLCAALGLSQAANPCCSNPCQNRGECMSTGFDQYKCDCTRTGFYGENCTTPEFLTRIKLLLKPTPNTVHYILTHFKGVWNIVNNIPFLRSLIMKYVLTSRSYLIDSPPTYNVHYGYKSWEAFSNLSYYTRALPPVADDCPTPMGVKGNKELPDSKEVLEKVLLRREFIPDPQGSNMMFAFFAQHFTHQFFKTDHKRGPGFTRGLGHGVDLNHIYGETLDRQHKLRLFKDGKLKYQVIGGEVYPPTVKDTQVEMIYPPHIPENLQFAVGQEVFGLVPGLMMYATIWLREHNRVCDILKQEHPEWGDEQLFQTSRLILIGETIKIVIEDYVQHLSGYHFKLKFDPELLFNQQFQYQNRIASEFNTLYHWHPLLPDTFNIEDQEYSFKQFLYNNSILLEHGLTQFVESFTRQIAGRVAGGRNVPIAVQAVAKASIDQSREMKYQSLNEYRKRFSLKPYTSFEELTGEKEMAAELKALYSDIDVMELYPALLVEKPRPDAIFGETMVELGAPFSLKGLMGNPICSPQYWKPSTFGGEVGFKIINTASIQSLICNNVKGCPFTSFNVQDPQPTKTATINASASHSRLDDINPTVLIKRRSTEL

[2] = system: Aorta; assay: Vasorelaxation activity against KCl-induced contraction in isolated Wistar rat thoracic endothelium-denulated aortic rings in the presence of guanylate cyclase inhibitor ODQ; assay type: functional, tissue-based
Method in brief: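 Thoracic aortic rings from male Wistar rats (250–350 g), endothelium removed by rubbing; rings relaxing ≥10% to ACh 10 μM on KCl 30 mM tone were discarded. ODQ 1 μM was incubated, then rings were contracted with KCl 30 mM and given 3-fold increasing concentrations of 1 nM–10 μM.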

[3] = molecular target: T2, Prostaglandin G/H synthase 1 (Mus musculus) (UniProt P22437); assay: Inhibition of COX-1-mediated PGE2 production in arachidonic acid-stimulated mouse J774 cells at 10 uM incubated for 15 mins prior to arachidonic acid-challenge by radioimmunoassay; assay type: cell-based
T2 sequence (whole entry): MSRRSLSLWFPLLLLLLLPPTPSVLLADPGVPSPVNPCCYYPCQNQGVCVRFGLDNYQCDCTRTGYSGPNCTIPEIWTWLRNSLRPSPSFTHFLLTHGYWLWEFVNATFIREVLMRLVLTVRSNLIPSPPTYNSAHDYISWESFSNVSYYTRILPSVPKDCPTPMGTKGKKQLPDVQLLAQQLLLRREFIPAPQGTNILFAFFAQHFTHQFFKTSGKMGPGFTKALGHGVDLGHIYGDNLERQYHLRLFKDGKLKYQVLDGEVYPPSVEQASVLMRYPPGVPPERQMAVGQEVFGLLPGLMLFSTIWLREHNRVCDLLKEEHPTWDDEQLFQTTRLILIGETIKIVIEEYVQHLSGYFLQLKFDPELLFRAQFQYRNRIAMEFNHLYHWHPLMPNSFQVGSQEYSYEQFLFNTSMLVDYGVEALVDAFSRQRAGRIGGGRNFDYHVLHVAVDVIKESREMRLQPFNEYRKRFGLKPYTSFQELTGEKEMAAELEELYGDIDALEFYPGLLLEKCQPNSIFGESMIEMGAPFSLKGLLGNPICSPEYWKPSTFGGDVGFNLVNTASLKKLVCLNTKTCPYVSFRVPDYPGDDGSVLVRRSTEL
Method in brief: (§1)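 J774 murine macrophages grown in DMEM with 10% FBS and allowed to adhere for 2 h at 37 °C. Where inhibition exceeded 50%, 0.01–1 μM was also tested. Supernatant PGE2 was measured by RIA as % inhibition versus control, in triplicate wells over three experiments. IC50 came from a sigmoidal variable-slope fit.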

[4] = molecular target: T3, Prostaglandin G/H synthase 1 (Mus musculus, UniProt P22437); assay: Inhibition of COX-1-mediated PGE2 production in arachidonic acid-stimulated mouse J774 cells incubated for 15 mins prior to arachidonic acid-challenge by radioimmunoassay; assay type: cell-based
T3 sequence (P22437 whole entry): T2 sequence (whole entry)
Method in brief: as §1, with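 “2 h at 37 °C. Cells were pretreated with compound at 10 μM for 15 min, then given 15 μM arachidonic acid for 30 min at 37” for “2 h at 37”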

[5] = system: Aorta; assay: Vasorelaxation activity against KCl-induced contraction in isolated Wistar rat thoracic endothelium-denulated aortic rings; assay type: functional, tissue-based
Method in brief: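 Endothelium-denuded thoracic aortic rings from male Wistar rats (250−350 g); denudation confirmed by <10% relaxation to 10 μM ACh. Rings precontracted with 30 mM KCl; compound added at 3-fold increasing concentrations, 1 nM to 10 μM. Isometric tension recorded. Emax given as % of KCl tone; pIC50 derived. Mean ± standard error of 6−10 experiments; repeated with 1 μM ODQ.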

[6] = system: J774; assay: Selectivity ratio of IC50 for COX1 in mouse J774 cells to IC50 for COX2 in mouse J774 cells; assay type: cell-based
Method in brief: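 Ratio of J774 IC50s, COX-1 over COX-2. For COX-1, cells were pretreated with compound for 15 min, then given 15 μM arachidonic acid for 30 min at 37 °C. For COX-2, cells received E. coli LPS 10 μg/mL for 24 h with compound at 0.01–10 μM. PGE2 was measured by RIA in triplicate wells over three experiments. IC50 came from a sigmoidal fit.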

[7] = molecular target: T4, Prostaglandin G/H synthase 2 (Mus musculus) (UniProt Q05769); assay: Inhibition of COX-2-mediated PGE2 production in LPS-stimulated mouse J774 cells at 0.001 uM after 24 hrs by radioimmunoassay; assay type: cell-based
T4 sequence (whole entry): T1 sequence (Q05769 whole entry)

[8] = molecular target: T2, Prostaglandin G/H synthase 1 (Mus musculus); assay: Inhibition of COX-1-mediated PGE2 production in arachidonic acid-stimulated mouse J774 cells at 1 uM incubated for 15 mins prior to arachidonic acid-challenge by radioimmunoassay; assay type: cell-based; method in brief: as §1

| SMILES | IC50 [1] | Activity [2] | inhibition [3] | IC50 [4] | Emax [5] | IC50 [5] | Ratio IC50 [6] | inhibition [7] | inhibition [8] |
| --- | --- | --- | --- | --- | --- | --- | --- | --- | --- |
| CSc1ccc(-n2c(-c3ccc(S(C)(=O)=O)cc3)cc(CC(=O)OCCO[N+](=O)[O-])c2C)cc1 | 0.017 µM | inactive | 0% | > 10 µM | 65% | 0.457 µM | > 588 | – | – |
| Cc1c(CC(=O)OCCCO[N+](=O)[O-])cc(-c2ccc(S(C)(=O)=O)cc2)n1-c1ccc(F)cc1 | 0.0372 µM | inactive | 28% | > 10 µM | 41% | > 10 µM | > 269 | – | – |
| Cc1c(CC(=O)OCCCO[N+](=O)[O-])cc(-c2ccc(S(C)(=O)=O)cc2)n1-c1ccccc1 | 0.042 µM | inactive | 27% | > 10 µM | 44% | > 10 µM | > 238 | – | – |
| CSc1ccc(-n2c(-c3ccc(S(C)(=O)=O)cc3)cc(CC(=O)O)c2C)cc1 | 0.013 µM | – | 45% | > 10 µM | – | – | > 769 | – | – |
| COc1ccc(-n2c(-c3ccc(S(C)(=O)=O)cc3)cc(CC(=O)OCCO)c2C)cc1 | – | – | 5% | > 10 µM | – | – | > 9.1 | – | – |
| O=[N+]([O-])OCC(CO[N+](=O)[O-])O[N+](=O)[O-] [NITROGLYCERIN] | – | – | – | – | 73% | 0.126 µM | – | – | – |
| COc1ccc(-n2c(-c3ccc(S(C)(=O)=O)cc3)cc(CC(=O)OCCCO[N+](=O)[O-])c2C)cc1 | 0.0024 µM | inactive | – | > 10 µM | – | > 10 µM | > 4170 | 39% | 0% |
| Cc1c(CC(=O)OCCCO)cc(-c2ccc(S(C)(=O)=O)cc2)n1-c1ccc(F)cc1 | 0.056 µM | – | 0% | > 10 µM | – | – | > 179 | – | – |
| Cc1c(CC(=O)OCCO[N+](=O)[O-])cc(-c2ccc(S(C)(=O)=O)cc2)n1-c1ccc(F)cc1 | 0.029 µM | inactive | 0% | > 10 µM | – | 3.39 µM | > 345 | – | – |
| Cc1c(CC(=O)O)cc(-c2ccc(S(C)(=O)=O)cc2)n1-c1ccc(F)cc1 | 0.5 µM | – | – | > 10 µM | – | – | > 20 | – | – |
